{"source": "ChEMBL document CHEMBL1649199", "about": "(Antimicrob Agents Chemother, 2009)", "key": {"Plasmodium falciparum [1]": {"system": "Plasmodium falciparum", "assay": "Antimicrobial activity against Plasmodium falciparum IMT 9881 harboring Pfcrt, Pfmdr1, Pfmrp, and Pfnhe-1 polymorphisms assessed as growth inhibition after 48 hrs by scintillation counting", "format": "functional, organism-based", "details": "IMT 9881, 48 h", "summary_of_the_method": "(§1)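 Sorbitol-synchronized (twice) culture-adapted strains were grown in type A+ human blood in RPMI 1640 with 10% human serum, 25 mM HEPES and 25 mM NaHCO3, at 37°C under 10% O2/5% CO2/85% N2. Rings (>95%) at 0.5% parasitemia and 1.5% hematocrit were exposed to drug, methanol then water, final 0.125–400 nM or 5.3–3,387 nM, with 1 μCi [3H]hypoxanthine for 48 h. IC50 from nonlinear regression versus drug-free controls.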"}, "Plasmodium falciparum [2]": {"system": "Plasmodium falciparum", "assay": "Antimicrobial activity against Plasmodium falciparum IMT 10354 harboring Pfcrt, Pfmdr1, Pfmrp, and Pfnhe-1 polymorphisms assessed as growth inhibition after 48 hrs by scintillation counting", "format": "functional, organism-based", "details": "IMT 10354, 48 h", "summary_of_the_method": "as §1"}, "Plasmodium falciparum [3]": {"system": "Plasmodium falciparum", "assay": "Antimicrobial activity against Plasmodium falciparum D6 harboring Pfcrt, Pfmdr1, Pfmrp, and Pfnhe-1 polymorphisms assessed as growth inhibition after 48 hrs by scintillation counting", "format": "functional, organism-based", "details": "D6, 48 h", "summary_of_the_method": "as §1"}, "Plasmodium falciparum [4]": {"system": "Plasmodium falciparum", "assay": "Antimicrobial activity against Plasmodium falciparum IMT 16332 harboring Pfcrt, Pfmdr1, Pfmrp, and Pfnhe-1 polymorphisms assessed as growth inhibition after 48 hrs by scintillation counting", "format": "functional, organism-based", "details": "IMT 16332, 48 h", "summary_of_the_method": "as §1"}, "Plasmodium falciparum [5]": {"system": "Plasmodium falciparum", "assay": "Antimicrobial activity against Plasmodium falciparum 3D7 harboring Pfcrt, Pfmdr1, Pfmrp, and Pfnhe-1 polymorphisms assessed as growth inhibition after 48 hrs by scintillation counting", "format": "functional, organism-based", "details": "3D7, 48 h", "summary_of_the_method": "as §1"}, "Plasmodium falciparum [6]": {"system": "Plasmodium falciparum", "assay": "Antimicrobial activity against Plasmodium falciparum IMT 8425 harboring Pfcrt, Pfmdr1, Pfmrp, and Pfnhe-1 polymorphisms assessed as growth inhibition after 48 hrs by scintillation counting", "format": "functional, organism-based", "details": "IMT 8425, 48 h", "summary_of_the_method": "as §1"}, "Plasmodium falciparum [7]": {"system": "Plasmodium falciparum", "assay": "Antimicrobial activity against Plasmodium falciparum IMT 16116 harboring Pfcrt, Pfmdr1, Pfmrp, and Pfnhe-1 polymorphisms assessed as growth inhibition after 48 hrs by scintillation counting", "format": "functional, organism-based", "details": "IMT 16116, 48 h", "summary_of_the_method": "as §1"}, "Plasmodium falciparum [8]": {"system": "Plasmodium falciparum", "assay": "Antimicrobial activity against Plasmodium falciparum IMT 10500 harboring Pfcrt, Pfmdr1, Pfmrp, and Pfnhe-1 polymorphisms assessed as growth inhibition after 48 hrs by scintillation counting", "format": "functional, organism-based", "details": "IMT 10500, 48 h", "summary_of_the_method": "as §1"}, "Plasmodium falciparum [9]": {"system": "Plasmodium falciparum", "assay": "Antimicrobial activity against Plasmodium falciparum IMT 10336 harboring Pfcrt, Pfmdr1, Pfmrp, and Pfnhe-1 polymorphisms assessed as growth inhibition after 48 hrs by scintillation counting", "format": "functional, organism-based", "details": "IMT 10336, 48 h", "summary_of_the_method": "as §1"}, "Plasmodium falciparum [10]": {"system": "Plasmodium falciparum", "assay": "Antimicrobial activity against Plasmodium falciparum FCR3 harboring Pfcrt, Pfmdr1, Pfmrp, and Pfnhe-1 polymorphisms assessed as growth inhibition after 48 hrs by scintillation counting", "format": "functional, organism-based", "details": "FCR3, 48 h", "summary_of_the_method": "as §1"}, "Plasmodium falciparum [11]": {"system": "Plasmodium falciparum", "assay": "Antimicrobial activity against Plasmodium falciparum IMT 31 harboring Pfcrt, Pfmdr1, Pfmrp, and Pfnhe-1 polymorphisms assessed as growth inhibition after 48 hrs by scintillation counting", "format": "functional, organism-based", "details": "IMT 31, 48 h", "summary_of_the_method": "as §1"}, "Plasmodium falciparum [12]": {"system": "Plasmodium falciparum", "assay": "Antimicrobial activity against Plasmodium falciparum IMT Vol harboring Pfcrt, Pfmdr1, Pfmrp, and Pfnhe-1 polymorphisms assessed as growth inhibition after 48 hrs by scintillation counting", "format": "functional, organism-based", "summary_of_the_method": "as §1"}, "Plasmodium falciparum [13]": {"system": "Plasmodium falciparum", "assay": "Antimicrobial activity against Plasmodium falciparum IMT 6311 harboring Pfcrt, Pfmdr1, Pfmrp, and Pfnhe-1 polymorphisms assessed as growth inhibition after 48 hrs by scintillation counting", "format": "functional, organism-based", "details": "IMT 6311, 48 h", "summary_of_the_method": "as §1"}, "Plasmodium falciparum [14]": {"system": "Plasmodium falciparum", "assay": "Antimicrobial activity against Plasmodium falciparum IMT Bres harboring Pfcrt, Pfmdr1, Pfmrp, and Pfnhe-1 polymorphisms assessed as growth inhibition after 48 hrs by scintillation counting", "format": "functional, organism-based", "summary_of_the_method": "as §1"}, "Plasmodium falciparum [15]": {"system": "Plasmodium falciparum", "assay": "Antimicrobial activity against Plasmodium falciparum IMT L1 harboring Pfcrt, Pfmdr1, Pfmrp, and Pfnhe-1 polymorphisms assessed as growth inhibition after 48 hrs by scintillation counting", "format": "functional, organism-based", "details": "IMT L1, 48 h", "summary_of_the_method": "(§2)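 Culture-adapted strains in RPMI 1640 with 10% human serum, 25 mM HEPES, 25 mM NaHCO3, type A+ blood, 10% O2/5% CO2/85% N2, 37°C; sorbitol-synchronized twice. Rings >95%, 0.5% parasitemia, 1.5% hematocrit; drug (methanol then water) final 0.125–400 nM or 5.3–3,387 nM. [3H]hypoxanthine 1 μCi/well at time zero, 48 h; freeze-thaw, harvest, scintillation; IC50 versus drug-free control by nonlinear regression of log dose-response.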"}, "Plasmodium falciparum [16]": {"system": "Plasmodium falciparum", "assay": "Antimicrobial activity against Plasmodium falciparum FCM29 harboring Pfcrt, Pfmdr1, Pfmrp, and Pfnhe-1 polymorphisms assessed as growth inhibition after 48 hrs by scintillation counting", "format": "functional, organism-based", "details": "FCM29, 48 h", "summary_of_the_method": "as §2"}, "Plasmodium falciparum [17]": {"system": "Plasmodium falciparum", "assay": "Antimicrobial activity against Plasmodium falciparum IMT K2 harboring Pfcrt, Pfmdr1, Pfmrp, and Pfnhe-1 polymorphisms assessed as growth inhibition after 48 hrs by scintillation counting", "format": "functional, organism-based", "details": "IMT K2, 48 h", "summary_of_the_method": "as §2"}, "Plasmodium falciparum [18]": {"system": "Plasmodium falciparum", "assay": "Antimicrobial activity against Plasmodium falciparum IMT A4 harboring Pfcrt, Pfmdr1, Pfmrp, and Pfnhe-1 polymorphisms assessed as growth inhibition after 48 hrs by scintillation counting", "format": "functional, organism-based", "details": "IMT A4, 48 h", "summary_of_the_method": "as §2"}, "Plasmodium falciparum [19]": {"system": "Plasmodium falciparum", "assay": "Antimicrobial activity against Plasmodium falciparum PA harboring Pfcrt, Pfmdr1, Pfmrp, and Pfnhe-1 polymorphisms assessed as growth inhibition after 48 hrs by scintillation counting", "format": "functional, organism-based", "summary_of_the_method": "as §2"}, "Plasmodium falciparum [20]": {"system": "Plasmodium falciparum", "assay": "Antimicrobial activity against Plasmodium falciparum W2 harboring Pfcrt, Pfmdr1, Pfmrp, and Pfnhe-1 polymorphisms assessed as growth inhibition after 48 hrs by scintillation counting", "format": "functional, organism-based", "details": "W2, 48 h", "summary_of_the_method": "as §1"}, "Plasmodium falciparum [21]": {"system": "Plasmodium falciparum", "assay": "Antimicrobial activity against Plasmodium falciparum IMT K4 harboring Pfcrt, Pfmdr1, Pfmrp, and Pfnhe-1 polymorphisms assessed as growth inhibition after 48 hrs by scintillation counting", "format": "functional, organism-based", "details": "IMT K4, 48 h", "summary_of_the_method": "as §1"}, "Plasmodium falciparum [22]": {"system": "Plasmodium falciparum", "assay": "Antimicrobial activity against Plasmodium falciparum IMT 9996 harboring Pfcrt, Pfmdr1, Pfmrp, and Pfnhe-1 polymorphisms assessed as growth inhibition after 48 hrs by scintillation counting", "format": "functional, organism-based", "details": "IMT 9996, 48 h", "summary_of_the_method": "as §1"}, "Plasmodium falciparum [23]": {"system": "Plasmodium falciparum", "assay": "Antimicrobial activity against Plasmodium falciparum IMT K14 harboring Pfcrt, Pfmdr1, Pfmrp, and Pfnhe-1 polymorphisms assessed as growth inhibition after 48 hrs by scintillation counting", "format": "functional, organism-based", "details": "IMT K14, 48 h", "summary_of_the_method": "as §1"}, "Plasmodium falciparum [24]": {"system": "Plasmodium falciparum", "assay": "Antimicrobial activity against Plasmodium falciparum ms4760-6 assessed as growth inhibition after 48 hrs by scintillation counting", "details": "ms4760-6, 48 h"}, "Plasmodium falciparum [25]": {"system": "Plasmodium falciparum", "assay": "Antimicrobial activity against Plasmodium falciparum ms4760-7 assessed as growth inhibition after 48 hrs by scintillation counting", "details": "ms4760-7, 48 h"}}}
{"smiles": "C=C[C@H]1CN2CC[C@H]1C[C@H]2[C@H](O)c1ccnc2ccc(OC)cc12", "note": "[QUININE]", "values": [{"measurement": "IC50", "setting": "Plasmodium falciparum [1]", "value": 57, "unit": "nM"}, {"measurement": "IC50", "setting": "Plasmodium falciparum [2]", "value": 58, "unit": "nM"}, {"measurement": "IC50", "setting": "Plasmodium falciparum [3]", "value": 62, "unit": "nM"}, {"measurement": "IC50", "setting": "Plasmodium falciparum [4]", "value": 83, "unit": "nM"}, {"measurement": "IC50", "setting": "Plasmodium falciparum [5]", "value": 128, "unit": "nM"}, {"measurement": "IC50", "setting": "Plasmodium falciparum [6]", "value": 148, "unit": "nM"}, {"measurement": "IC50", "setting": "Plasmodium falciparum [7]", "value": 204, "unit": "nM"}, {"measurement": "IC50", "setting": "Plasmodium falciparum [8]", "value": 210, "unit": "nM"}, {"measurement": "IC50", "setting": "Plasmodium falciparum [9]", "value": 271, "unit": "nM"}, {"measurement": "IC50", "setting": "Plasmodium falciparum [10]", "value": 334, "unit": "nM"}, {"measurement": "IC50", "setting": "Plasmodium falciparum [11]", "value": 371, "unit": "nM"}, {"measurement": "IC50", "setting": "Plasmodium falciparum [12]", "value": 421, "unit": "nM"}, {"measurement": "IC50", "setting": "Plasmodium falciparum [13]", "value": 453, "unit": "nM"}, {"measurement": "IC50", "setting": "Plasmodium falciparum [14]", "value": 500, "unit": "nM"}, {"measurement": "IC50", "setting": "Plasmodium falciparum [15]", "value": 575, "unit": "nM"}, {"measurement": "IC50", "setting": "Plasmodium falciparum [16]", "value": 580, "unit": "nM"}, {"measurement": "IC50", "setting": "Plasmodium falciparum [17]", "value": 599, "unit": "nM"}, {"measurement": "IC50", "setting": "Plasmodium falciparum [18]", "value": 605, "unit": "nM"}, {"measurement": "IC50", "setting": "Plasmodium falciparum [19]", "value": 625, "unit": "nM"}, {"measurement": "IC50", "setting": "Plasmodium falciparum [20]", "value": 686, "unit": "nM"}, {"measurement": "IC50", "setting": "Plasmodium falciparum [21]", "value": 1030, "unit": "nM"}, {"measurement": "IC50", "setting": "Plasmodium falciparum [22]", "value": 1040, "unit": "nM"}, {"measurement": "IC50", "setting": "Plasmodium falciparum [23]", "value": 1310, "unit": "nM"}, {"measurement": "IC50", "setting": "Plasmodium falciparum [24]", "value": 582, "unit": "nM"}, {"measurement": "IC50", "setting": "Plasmodium falciparum [25]", "value": 764, "unit": "nM"}]}
